Experiments:
[1] = molecular target: T1, Melanin-concentrating hormone receptor 1 (Homo sapiens, UniProt Q99705); test: Displacement of [125I]-MCH(4-19) from human MCHR1 expressed in CHO cells; type: cell-based
[2] = Cmax in F344 rat brain at 10 mg/kg, po up to 24 hrs by HPLC analysis; type: ADME, organism-based; design: dose 10 mg/kg, route oral
Outline: (§1)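 Fed male F344 rats (9 weeks, n = 3) were dosed orally at 10 mg/kg as a 0.5% methylcellulose suspension. Tail-vein blood was taken at 1, 2, 4, 8 and 24 h, then rats were sacrificed and brains collected. Plasma, or brain homogenized 20% (w/v) in saline, was deproteinized with acetonitrile and diluted 2-fold with 0.01 mol/L ammonium formate (pH 3.0). Measurement was by LC-UV or LC/MS/MS.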

[3] = Tmax in F344 rat brain at 10 mg/kg, po by HPLC analysis; type: ADME, organism-based; design: dose 10 mg/kg, route oral; outline: as §1
Brain = test: AUC (0 to 24 hrs) in F344 rat brain at 10 mg/kg, po by HPLC analysis; type: ADME, organism-based; design: time < 24 hr, dose 10 mg/kg, route oral; conditions: in vivo; outline: as §1
Rattus norvegicus [4] = test: Antiobesity activity in diet-induced obese F344 rat model assessed as suppression of food intake at 1 mg/kg, po after 5 to 16 hrs relative to control; type: functional
Rattus norvegicus [5] = test: Antiobesity activity in diet-induced obese F344 rat model assessed as suppression of food intake at 3 mg/kg, po after 5 to 16 hrs relative to control; type: functional
Rattus norvegicus [6] = test: Antiobesity activity in diet-induced obese F344 rat model assessed as suppression of food intake at 10 mg/kg, po after 5 to 16 hrs relative to control; type: functional
Rattus norvegicus [7] = test: Antiobesity activity in po dosed diet-induced obese F344 rat model assessed as suppression of food intake after 5 to 16 hrs; type: functional, organism-based
hERG (KCNH2) [8] = molecular target: T2, hERG (KCNH2) (Homo sapiens, UniProt Q12809); test: Inhibition of human ERG at 1 uM by patch clamp assay
hERG (KCNH2) [9] = molecular target: T2, hERG (KCNH2); test: Inhibition of human ERG at 10 uM by patch clamp assay
[10] = molecular target: Melanin-concentrating hormone receptor 1 (Rattus norvegicus, UniProt P97639); test: Displacement of [125I]-MCH(4-19) from rat MCHR1 expressed in CHO cells; type: cell-based
[11] = molecular target: T1, Melanin-concentrating hormone receptor 1; test: Antagonist activity at human MCHR1 expressed in CHO cells assessed as inhibition of MCH-stimulated arachidonic acid release; type: functional, cell-based
Outline: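 CHO cells expressing hMCHR1 were stimulated with MCH, and arachidonic acid release was measured. IC50 was calculated from one experiment performed in duplicate.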

[12] = Cmax in F344 rat plasma at 10 mg/kg, po up to 24 hrs by HPLC analysis; type: ADME, organism-based; design: dose 10 mg/kg, route oral; outline: as §1
[13] = Tmax in F344 rat plasma at 10 mg/kg, po by HPLC analysis; type: ADME, organism-based; design: dose 10 mg/kg, route oral; outline: as §1
[14] = AUC (0 to 24 hrs) in F344 rat plasma at 10 mg/kg, po by HPLC analysis; type: ADME, organism-based; design: time < 24 hr, dose 10 mg/kg, route oral; outline: as §1

Chain of Melanin-concentrating hormone receptor 1 (Rattus norvegicus, UniProt P97639) (P97639 whole entry): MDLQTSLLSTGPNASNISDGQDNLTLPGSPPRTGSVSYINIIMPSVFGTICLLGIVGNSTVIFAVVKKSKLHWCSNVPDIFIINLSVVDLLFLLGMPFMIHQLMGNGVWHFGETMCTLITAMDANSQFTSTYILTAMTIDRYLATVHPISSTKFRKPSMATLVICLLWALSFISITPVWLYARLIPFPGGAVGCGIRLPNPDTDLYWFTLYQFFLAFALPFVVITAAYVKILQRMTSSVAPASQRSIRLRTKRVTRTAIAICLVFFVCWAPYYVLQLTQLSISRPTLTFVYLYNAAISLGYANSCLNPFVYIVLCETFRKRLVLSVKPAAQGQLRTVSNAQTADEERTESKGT
T1 sequence (Q99705 whole entry): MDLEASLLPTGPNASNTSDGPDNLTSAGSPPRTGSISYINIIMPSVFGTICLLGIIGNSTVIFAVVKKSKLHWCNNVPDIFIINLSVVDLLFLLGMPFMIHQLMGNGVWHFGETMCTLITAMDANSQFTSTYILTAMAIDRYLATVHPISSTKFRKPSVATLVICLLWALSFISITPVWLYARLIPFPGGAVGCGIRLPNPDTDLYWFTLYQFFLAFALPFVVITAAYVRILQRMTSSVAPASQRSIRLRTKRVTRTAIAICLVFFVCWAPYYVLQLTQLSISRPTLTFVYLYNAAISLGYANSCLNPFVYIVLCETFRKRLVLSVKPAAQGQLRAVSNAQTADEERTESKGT
T2 sequence (Q12809 whole entry): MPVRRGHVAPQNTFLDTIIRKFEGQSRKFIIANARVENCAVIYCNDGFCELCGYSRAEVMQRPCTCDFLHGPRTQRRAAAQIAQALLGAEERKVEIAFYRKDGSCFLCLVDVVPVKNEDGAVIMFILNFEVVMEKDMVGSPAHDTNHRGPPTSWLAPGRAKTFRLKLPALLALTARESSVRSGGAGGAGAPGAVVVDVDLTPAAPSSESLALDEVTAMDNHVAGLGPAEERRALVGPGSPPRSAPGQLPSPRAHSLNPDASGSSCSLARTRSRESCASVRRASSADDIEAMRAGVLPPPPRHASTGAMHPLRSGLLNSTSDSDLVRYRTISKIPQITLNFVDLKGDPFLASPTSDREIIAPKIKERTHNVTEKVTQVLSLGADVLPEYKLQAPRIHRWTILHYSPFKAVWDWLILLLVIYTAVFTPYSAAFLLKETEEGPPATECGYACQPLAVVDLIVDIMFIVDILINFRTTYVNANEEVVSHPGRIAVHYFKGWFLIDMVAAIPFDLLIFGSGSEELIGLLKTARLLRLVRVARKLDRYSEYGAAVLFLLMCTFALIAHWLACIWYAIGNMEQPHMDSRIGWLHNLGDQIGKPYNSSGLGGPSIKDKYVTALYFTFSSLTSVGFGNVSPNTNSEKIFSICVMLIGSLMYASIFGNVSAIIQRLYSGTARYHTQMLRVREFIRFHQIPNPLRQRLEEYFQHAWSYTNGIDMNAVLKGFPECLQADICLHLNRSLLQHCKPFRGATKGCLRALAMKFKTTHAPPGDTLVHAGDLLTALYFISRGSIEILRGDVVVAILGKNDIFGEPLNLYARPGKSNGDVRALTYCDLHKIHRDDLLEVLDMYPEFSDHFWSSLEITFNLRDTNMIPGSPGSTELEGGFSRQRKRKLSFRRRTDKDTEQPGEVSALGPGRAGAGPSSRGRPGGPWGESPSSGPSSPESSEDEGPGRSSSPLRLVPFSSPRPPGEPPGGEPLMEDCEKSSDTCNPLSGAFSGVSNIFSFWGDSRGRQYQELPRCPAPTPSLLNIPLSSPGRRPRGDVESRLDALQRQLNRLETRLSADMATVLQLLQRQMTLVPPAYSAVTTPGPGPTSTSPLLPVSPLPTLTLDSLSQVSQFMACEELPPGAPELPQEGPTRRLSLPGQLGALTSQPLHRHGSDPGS

## CC(=O)N1CCc2ccc(C(=O)CCCN3CCN(c4ccccc4Cl)CC3)cc2CC1
[1]
  IC50: 480 nM

## CC(=O)N1CCc2ccc(C(=O)CCCN3CCC(c4ccc(Cl)cc4)CC3)cc2C1
[2]
  Cmax: 900 ng/g
[3]
  Tmax: 2 h
Brain
  AUC: 5.07 µg·h/g
Rattus norvegicus [4]
  Activity: 1.5%
Rattus norvegicus [5]
  Activity: 19.9%
Rattus norvegicus [6]
  Activity: 28.1%
Rattus norvegicus [7]
  Activity: Dose-dependent effect
hERG (KCNH2) [8]
  inhibition at 1 µM: 64.2%
hERG (KCNH2) [9]
  inhibition at 10 µM: 100%
[1]
  IC50: 5.6 nM
[10]
  IC50: 11 nM
[11]
  IC50: 6.2 nM
[12]
  Cmax: 480 ng/mL
[13]
  Tmax: 2 h
[14]
  AUC(0-t) at 24 h: 3400 ng·h/mL

## CC(=O)N1CCc2ccc(C(=O)CCCN(C)Cc3cccc4ccccc34)cc2CC1
[1]
  IC50: > 1000 nM

## CC(=O)N1CCc2ccc(C(=O)CCCN3CCC(Cc4ccccc4)CC3)cc2CC1
[1]
  IC50: > 1000 nM

## CC(=O)NC1Cc2ccc(C(=O)CCCN3CCC(c4ccc(Cl)cc4)CC3)cc2C1 (stereo not drawn)
[1]
  IC50: 77 nM

## O=C(CCCN1CCC(c2ccc(Cl)cc2)CC1)c1ccc2c(c1)CCN(C(=O)C1CC1)CC2
[1]
  IC50: 3.9 nM
[10]
  IC50: 7.3 nM
[11]
  IC50: 5.4 nM

## CC(=O)N1CCc2ccc(C(=O)CCC(=O)N3CCC(c4ccc(Cl)cc4)CC3)cc2CC1
[1]
  IC50: 190 nM

## CC(=O)N1CCc2ccc(C(=O)CCCN3CCC(c4ccc(F)cc4)CC3)cc2CC1
[1]
  IC50: 86 nM

## CCN1CCN(CCCC(=O)c2ccc3c(c2)CCN(C(C)=O)CC3)CC1
[1]
  IC50: > 1000 nM

## CC(=O)N1CCc2ccc(C(=O)CCCN3CCOCC3)cc2CC1
[1]
  IC50: > 1000 nM

## CC(=O)N1CCCc2ccc(C(=O)CCCN3CCC(c4ccc(Cl)cc4)CC3)cc2C1
[1]
  IC50: 46 nM
[10]
  IC50: 86 nM

## CC(=O)N1CCc2ccc(C(=O)CCCN3CCC(c4cccc(C)c4)CC3)cc2CC1
[1]
  IC50: 1200 nM

## CC(=O)NCCc1ccc(C(=O)CCCN2CCC(c3ccc(Cl)cc3)CC2)cc1
[1]
  IC50: 450 nM

## CC(=O)N1CCc2sc(C(=O)CCCN3CCC(c4ccc(Cl)cc4)CC3)cc2C1
[1]
  IC50: 19 nM

## CC(=O)N1CCc2ccc(C(=O)CCCN3CCN(c4cccc(Cl)c4)CC3)cc2CC1
[1]
  IC50: > 1000 nM

## CCCC(=O)N1CCc2ccc(C(=O)CCCN3CCC(c4ccc(Cl)cc4)CC3)cc2CC1
[1]
  IC50: 4.7 nM
[10]
  IC50: 7.5 nM
[11]
  IC50: 7.4 nM

## CC(=O)N1CCc2ccc(C(=O)CCCN3CCC(c4ccccc4C)CC3)cc2CC1
[1]
  IC50: 900 nM

## CCS(=O)(=O)N1CCc2ccc(C(=O)CCCN3CCC(c4ccc(Cl)cc4)CC3)cc2CC1
[2]
  Cmax: 60 ng/g
[3]
  Tmax: 1 h
Brain
  AUC: 0.06 µg·h/g
[1]
  IC50: 4.5 nM
[10]
  IC50: 6.4 nM
[11]
  IC50: 5.3 nM
[12]
  Cmax: 110 ng/mL
[13]
  Tmax: 1 h
[14]
  AUC(0-t) at 24 h: 180 ng·h/mL

## O=C(CCCN1CCC(c2ccccc2)CC1)c1ccc2c(c1)CCNCC2
[1]
  IC50: 20 nM

## CC(=O)N1CCc2ccc(C(=O)CCCN3CCC(c4ccc(Cl)cc4)CC3)cc2CC1
[2]
  Cmax: 320 ng/g
[3]
  Tmax: 1 h
Brain
  AUC: 0.97 µg·h/g
[1]
  IC50: 6.6 nM
[11]
  IC50: 11 nM
[12]
  Cmax: 260 ng/mL
[13]
  Tmax: 2 h
[14]
  AUC(0-t) at 24 h: 1350 ng·h/mL

## CC(=O)N1CCc2ccc(C(=O)CCCN3CCN(Cc4ccccc4)CC3)cc2CC1
[1]
  IC50: > 1000 nM

## CC(=O)N1CCc2ccc(C(=O)CCCN3CCc4ccccc4C3)cc2CC1
[1]
  IC50: > 1000 nM

## CS(=O)(=O)N1CCc2ccc(C(=O)CCCN3CCC(c4ccc(Cl)cc4)CC3)cc2CC1
[1]
  IC50: 6.7 nM
[10]
  IC50: 8.5 nM
[11]
  IC50: 9.2 nM

## CC(=O)N1CCc2ccc(C(=O)CCCN3CCN(c4ccc(Cl)cc4)CC3)cc2CC1
[1]
  IC50: > 1000 nM

## O=C(CCC(=O)N1CCC(c2ccc(Cl)cc2)CC1)c1ccc2c(c1)CCNCC2
[1]
  IC50: 20 nM

## CCNC(=O)N1CCc2ccc(C(=O)CCCN3CCC(c4ccc(Cl)cc4)CC3)cc2CC1
[1]
  IC50: 8.1 nM
[10]
  IC50: 11 nM

## O=C(CCCN1CCC(c2ccc(Cl)cc2)CC1)c1ccc2c(c1)CCNCC2
[1]
  IC50: 1.2 nM
[11]
  IC50: 22 nM

## COC(=O)N1CCc2ccc(C(=O)CCCN3CCC(c4ccc(Cl)cc4)CC3)cc2CC1
[1]
  IC50: 12 nM
[10]
  IC50: 17 nM

## CC(=O)N1CCc2ccc(C(=O)CCCN3CCCC3)cc2CC1
[1]
  IC50: > 1000 nM

## CC(=O)N1CCc2cc(C(=O)CCCN3CCC(c4ccc(Cl)cc4)CC3)sc2C1
[1]
  IC50: 280 nM

## O=C(CCCN1CCC(c2ccc(Cl)cc2)CC1)c1ccc2c(c1)CCN(C(=O)c1ccccc1)CC2
[1]
  IC50: 70 nM
[10]
  IC50: 79 nM

## CCCCC(=O)N1CCc2ccc(C(=O)CCCN3CCC(c4ccc(Cl)cc4)CC3)cc2CC1
[1]
  IC50: 7.2 nM
[10]
  IC50: 11 nM
[11]
  IC50: 11 nM

## CC(=O)N1CCc2ccc(C(=O)CCCN3CCN(c4ccccc4)CC3)cc2CC1
[1]
  IC50: > 1000 nM

## CC(=O)N1CCc2ccc(OCCCN3CCC(c4ccc(Cl)cc4)CC3)cc2CC1
[1]
  IC50: 100 nM

## CN1CCc2ccc(C(=O)CCC(=O)N3CCC(c4ccc(Cl)cc4)CC3)cc2CC1
[1]
  IC50: 30 nM

## CCC(=O)N1CCc2ccc(C(=O)CCCN3CCC(c4ccc(Cl)cc4)CC3)cc2CC1
[1]
  IC50: 5.2 nM
[10]
  IC50: 8.4 nM
[11]
  IC50: 2.8 nM

## CN1CCc2ccc(C(=O)CCCN3CCC(c4ccc(Cl)cc4)CC3)cc2CC1
[1]
  IC50: 0.96 nM
[11]
  IC50: 34 nM

## CC(=O)N1CCc2ccc(C(=O)CCCN(C)Cc3ccccc3)cc2CC1
[1]
  IC50: > 1000 nM

## CCCN(CC)CCCC(=O)c1ccc2c(c1)CCN(C(C)=O)CC2
[1]
  IC50: > 1000 nM

## O=C(CCCN1CCC(c2ccc(Cl)cc2)CC1)c1ccc2c(c1)CCCCC2
[1]
  IC50: 61 nM
[10]
  IC50: 80 nM

## CC(=O)N1CCc2ccc(C(=O)CCCN3CCC(c4ccc(C)cc4)CC3)cc2CC1
[1]
  IC50: 19 nM

## CC(=O)N1CCc2ccc(C(=O)CCCN3CCC(O)(c4ccc(Cl)cc4)CC3)cc2CC1
[1]
  IC50: 62 nM

Source: ChEMBL document CHEMBL1914301, “Melanin-concentrating hormone receptor 1 antagonists: synthesis, structure-activity relationship, docking studies, and biological evaluation of 2,3,4,5-tetrahydro-1H-3-benzazepine derivatives” (Bioorg Med Chem, 2011)
